# Activity calls are given as the source filed them. The calls are words filed in the database; no cut-off is given here.
# Assays:
# Mus musculus [1] = assay: Anti-diabetic activity in 6 h-fasted db/db mouse assessed as inhibition of DPP4 in plasma at 10 mg/kg, po administered as single dose pretreated for 60 mins followed by glucose challenge and measured after 120 mins post glucose challenge by OGTT; type: functional, organism-based
# Mus musculus [2] = assay: Anti-diabetic activity in db/db mouse assessed as reduction in fasting blood glucose at 10 mg/kg, po dosed once weekly for 8 weeks; type: functional; design: scale not given: the % may be the effect or the level left
# Mus musculus [3] = assay: Anti-diabetic activity in db/db mouse assessed as increase in glucose tolerance at 10 mg/kg, po dosed once weekly for 8 weeks by OGTT; type: functional, organism-based
# Mus musculus [4] = assay: Anti-diabetic activity in db/db mouse assessed as increase in glucose-induced insulin secretion at 10 mg/kg, po dosed once weekly for 8 weeks pretreated for 60 mins followed by glucose challenge and measured after 120 mins post glucose challenge by OGTT relative to control; type: functional
# Mus musculus [5] = assay: Anti-diabetic activity in db/db mouse assessed as HbA1c levels at 10 mg/kg, po dosed once weekly for 8 weeks; type: functional
# Mus musculus [6] = assay: Anti-diabetic activity in 6 hrs-fasted db/db mouse assessed as reduction in blood glucose AUC (0 to 120 mins) at 10 mg/kg, po pretre at ed for 60 mins followed by glucose challenge and measured after 120 mins post glucose challenge by OGTT rel at ive to control
# Mus musculus [7] = assay: Anti-diabetic activity in ICR mouse assessed as inhibition of DPP4 in plasma at 3 mg/kg, po administered as single dose using Gly-Pro-AMC as substrate and measured after 7 days post dose by fluorometric assay relative to control; type: functional
# Method in brief: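 Male ICR mice (n = 10/group), fasted 2 h, given single oral doses of 0.03–3 mg/kg in 0.5% CMC-Na, with pre-dose baseline blood. Blood was drawn at 1–168 h. […] DPP-4 was read continuously for 5 min at 37 °C with 10 µM Gly-Pro-AMC in 100 mM HEPES pH 7.5 containing 0.1 mg/mL BSA (ex 360/em 460 nm). % activity is the treated rate over each animal's own baseline rate.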
# Mus musculus [8] = assay: Anti-diabetic activity in 8 hrs-fasted ICR mouse assessed as reduction in blood glucose AUC (0 to 120 mins)at 0.3 mg/kg, po pretreated for 60 mins followed by glucose challenge and measured after 120 mins post glucose challenge by OGTT relative to control; type: functional
# Method in brief: (§1)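 Male ICR mice (n = 10/group), fasted 8 h, dosed orally at 0.03, 0.3 or 3 mg/kg in 0.5% CMC-Na 1 h before an oral glucose load of 3 g/kg. Glucometer readings at −60, 0, 15, 30, 60, 90 and 120 min. Glucose AUC0–120 min by the trapezoidal method; one-way ANOVA with Fisher's LSD against vehicle.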
# Mus musculus [9] = assay: Anti-diabetic activity in 8 hrs-fasted ICR mouse assessed as reduction in blood glucose AUC (0 to 120 mins) at 3 mg/kg, po pretre at ed for 60 mins followed by glucose challenge and measured after 120 mins post glucose challenge by OGTT rel at ive to control; type: functional; method in brief: as §1
# Mus musculus [10] = assay: Anti-diabetic activity in 8 hrs-fasted ICR mouse assessed as increase in GLP1 levels at 1 mg/kg, po pretreated for 60 mins followed by glucose challenge and measured 5 to 10 mins post glucose challenge by OGTT relative to control; type: functional
# Method in brief: (§2)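 Male ICR mice (n = 10/group), fasted 8 h, dosed orally at 0.3, 1 or 3 mg/kg 1 h before oral glucose at 3 g/kg. Blood was collected at 0, 5 and 10 min into tubes with valine pyrrolidide and EDTA. Active GLP-1[7-36 amide] and insulin measured by kit. Two-way ANOVA with Fisher's LSD against vehicle.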
# Mus musculus [11] = assay: Anti-diabetic activity in 8 hrs-fasted ICR mouse assessed as increase in insulin levels at 1 mg/kg, po pretreated for 60 mins followed by glucose challenge by OGTT; type: functional, organism-based; method in brief: as §2
SMILES,inhibition (Mus musculus [1]),Activity (Mus musculus [2]),Activity (Mus musculus [3]),fold change (FC) (Mus musculus [4]),Activity (Mus musculus [5]),inhibition in vivo at 10 mg/kg (Mus musculus [6]),inhibition (Mus musculus [7]),inhibition in vivo at 0.3 mg/kg (Mus musculus [8]),inhibition in vivo at 3 mg/kg (Mus musculus [9]),fold change (FC) (Mus musculus [10]),Activity (Mus musculus [11])
Cn1c(=O)cc(N2CCC[C@@H](N)C2)n(Cc2cc(F)ccc2C#N)c1=O [TRELAGLIPTIN],Active,16.8%,Active,1.7,Active,19.3%,–,–,–,–,–
CS(=O)(=O)n1cc2c(n1)CN([C@H]1CO[C@H](c3cc(F)ccc3F)[C@@H](N)C1)C2 [OMARIGLIPTIN],Active,26.6%,Active,1.8,Active,8.3%,Active,14.6%,22.1%,1.6 - 1.7,Active
